Data from ChEMBL document CHEMBL1121611, “Synthesis and antileukemic activity of 1-methyl-2,5-diphenyl-3,4-bis(hydroxymethyl)-, 1,2,3-triphenyl-4,5-bis(hydroxymethyl)-, and 1-methyl-2,3-diphenyl-4,5-bis(hydroxymethyl)pyrrole bis(N-methylcarbamate)” (1980).

Experiments:
Type in all cases: functional, Mus musculus
P388 [1] = assay: Compound was tested against P388 Lymphocytic Leukemia for %survival of mice measured as treated versus control at dose of 6.25 mg/kg
Outline: (§1)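 Male CD1F1 mice inoculated ip with ascitic fluid holding ca. 6 × 10^6 P388 cells. Drug given ip as a distilled water-Tween 80 suspension, nine daily doses starting 24 h after tumor inoculation. Median survival time of treated mice compared with untreated controls and expressed as % T/C; % T/C ≥ 120 counted as significant.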

P388 [2] = assay: Compound was tested against P388 Lymphocytic Leukemia for %survival of mice measured as treated versus control at dose of 25 mg/kg; outline: as §1
P388 [3] = assay: Toxicity against P388 Lymphocytic Leukemia and measured for number of mice survived after five days of 25 mg/kg drug administration out of 6 mice tested
Outline: (§2)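 Male CD1F1 mice given ip ascitic fluid with ca. 6 × 10^6 P388 cells, then ip dosing in a distilled water-Tween 80 suspension, nine daily doses beginning 24 h post-inoculation. Surviving mice counted on day 5, i.e., 4 days after the first compound injection.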

P388 [4] = assay: Compound was tested against P388 Lymphocytic Leukemia for %survival of mice measured as treated versus control at dose of 50 mg/kg; outline: as §1
P388 [5] = assay: Animal weight loss was tested for P388 Lymphocytic Leukemia and measured for change in weight, in treated and control mice at dose of 25 mg/kg; parameters: unit not given here
Outline: (§3)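 P388 leukemia was induced by ip inoculation of ascitic fluid containing ca. 6 × 10^6 cells into male CD1F1 mice. Drug was given ip as a distilled water–Tween 80 suspension, nine daily doses starting 24 h after tumor inoculation. Body weight change was recorded on day 5, i.e. 4 days after the first injection, in treated and untreated control groups.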

P388 [6] = assay: Compound was tested against P388 Lymphocytic Leukemia for %survival of mice measured as treated versus control at dose of 100 mg/kg; outline: as §1
P388 [7] = assay: Animal weight loss was tested for P388 Lymphocytic Leukemia and measured for change in weight, in treated and control mice at dose of 50 mg/kg; parameters: unit not given here; outline: as §3
P388 [8] = assay: Animal weight loss was tested for P388 Lymphocytic Leukemia and measured for change in weight, in treated and control mice at dose of 100 mg/kg; parameters: unit not given here; outline: as §3
P388 [9] = assay: Toxicity against P388 Lymphocytic Leukemia and measured for number of mice survived after five days of 100 mg/kg drug administration out of 6 mice tested; outline: as §2
P388 [10] = assay: Toxicity against P388 Lymphocytic Leukemia and measured for number of mice survived after five days of 50 mg/kg drug administration out of 6 mice tested; outline: as §2
P388 [11] = assay: Toxicity against P388 Lymphocytic Leukemia and measured for number of mice survived after five days of 12.5 mg/kg drug administration out of 6 mice tested; outline: as §2
P388 [12] = assay: Toxicity against P388 Lymphocytic Leukemia and measured for number of mice survived after five days of 6.25 mg/kg drug administration out of 6 mice tested; outline: as §2
P388 [13] = assay: Compound was tested against P388 Lymphocytic Leukemia for %survival of mice measured as treated versus control at dose of 12.5 mg/kg; outline: as §1
P388 [14] = assay: Animal weight loss was tested for P388 Lymphocytic Leukemia and measured for change in weight, in treated and control mice at dose of 12.5 mg/kg; parameters: unit not given here; outline: as §3
P388 [15] = assay: Animal weight loss was tested for P388 Lymphocytic Leukemia and measured for change in weight, in treated and control mice at dose of 6.25 mg/kg; outline: as §3
P388 [16] = assay: Toxicity against P388 Lymphocytic Leukemia and measured for number of mice survived after five days of 200 mg/kg drug administration out of 6 mice tested; outline: as §2
P388 [17] = assay: Toxicity was tested for P388 Lymphocytic Leukemia and measured for number of mice survived after five days of 25 mg/kg drug administration out of 6 mice tested; outline: as §2
P388 [18] = assay: Animal weight loss was tested for P388 Lymphocytic Leukemia and measured for change in weight, in treated and control mice at dose of 200 mg/kg; outline: as §3
P388 [19] = assay: tested for toxity against P388 Lymphocytic Leukemia and measured for number of mice survived after five days of 12.5 mg/kg drug administration out of 6 mice tested; outline: as §2
P388 [20] = assay: Compound was tested against P388 Lymphocytic Leukemia for %survival of mice measured as treated versus control at dose of 200 mg/kg; outline: as §1
P388 [21] = assay: Compound was tested against P388 Lymphocytic Leukemia for %survival of mice measured as treated versus control at dose of 20 mg/kg
P388 [22] = assay: Toxicity against P388 Lymphocytic Leukemia and measured for number of mice survived after five days of 5 mg/kg drug administration out of 6 mice tested
P388 [23] = assay: Animal weight loss was tested for P388 Lymphocytic Leukemia and measured for change in weight, in treated and control mice at dose of 10 mg/kg
P388 [24] = assay: Compound was tested against P388 Lymphocytic Leukemia for %survival of mice measured as treated versus control at dose of 5 mg/kg
P388 [25] = assay: Compound was tested against P388 Lymphocytic Leukemia for %survival of mice measured as treated versus control at dose of 40 mg/kg
P388 [26] = assay: Toxicity against P388 Lymphocytic Leukemia and measured for number of mice survived after five days of 2.5 mg/kg drug administration out of 6 mice tested
P388 [27] = assay: Animal weight loss was tested for P388 Lymphocytic Leukemia and measured for change in weight, in treated and control mice at dose of 5 mg/kg
P388 [28] = assay: Compound was tested against P388 Lymphocytic Leukemia for %survival of mice measured as treated versus control at dose of 10 mg/kg
P388 [29] = assay: Animal weight loss was tested for P388 Lymphocytic Leukemia and measured for change in weight, in treated and control mice at dose of 2.5 mg/kg
P388 [30] = assay: Compound was tested against P388 Lymphocytic Leukemia for %survival of mice measured as treated versus control at dose of 2.5 mg/kg
P388 [31] = assay: Toxicity was tested for P388 Lymphocytic Leukemia and measured for number of mice survived after five days of 20 mg/kg drug administration out of 6 mice tested
P388 [32] = assay: Animal weight loss was tested for P388 Lymphocytic Leukemia and measured for change in weight, in treated and controlled mice at dose of 20 mg/kg
P388 [33] = assay: Toxicity was tested for P388 Lymphocytic Leukemia and measured for number of mice survived after five days of 40 mg/kg drug administration out of 6 mice tested
P388 [34] = assay: Toxicity was tested for P388 Lymphocytic Leukemia and measured for number of mice survived after five days of 10 mg/kg drug administration out of 6 mice tested
P388 [35] = assay: Toxicity against P388 Lymphocytic Leukemia and measured for change in weight, in treated and controlled mice at dose of 40 mg/kg
P388 [36] = assay: Animal weight loss was tested for P388 Lymphocytic Leukemia and measured for change in weight, in treated and control mice at dose of 1.56 mg/kg; outline: as §3
P388 [37] = assay: Animal weight loss was tested for P388 Lymphocytic Leukemia and measured for change in weight, in treated and control mice at dose of 3.13 mg/kg; outline: as §3
P388 [38] = assay: Compound was tested against P388 Lymphocytic Leukemia for %survival of mice measured as treated versus control at dose of 3.13 mg/kg; outline: as §1
P388 [39] = assay: Toxicity against P388 Lymphocytic Leukemia and measured for number of mice survived after five days of 3.13 mg/kg drug administration out of 6 mice tested; outline: as §2
P388 [40] = assay: Compound was tested against P388 Lymphocytic Leukemia for %survival of mice measured as treated versus control at dose of 1.56 mg/kg; outline: as §1
P388 [41] = assay: Toxicity against P388 Lymphocytic Leukemia and measured for number of mice survived after five days of 1.56 mg/kg drug administration out of 6 mice tested; outline: as §2
P388 [42] = assay: Toxicity against P388 Lymphocytic Leukemia and measured for number of female mice survived after five days of 25 mg/kg drug administration out of 6 mice tested
P388 [43] = assay: Toxicity against P388 Lymphocytic Leukemia and measured for number of female mice survived after five days of 6.25 mg/kg drug administration out of 6 mice tested
P388 [44] = assay: Toxicity against P388 Lymphocytic Leukemia and measured for number of female mice survived after five days of 12.5 mg/kg drug administration out of 6 mice tested

Compound | T/C (P388 [1]) [%] | T/C (P388 [2]) [%] | No. of mice survived (P388 [3]) | T/C (P388 [4]) [%] | Weight loss (P388 [5]) | T/C (P388 [6]) [%] | Weight loss (P388 [7]) | Weight loss (P388 [8]) | No. of mice survived (P388 [9]) | No. of mice survived (P388 [10]) | No. of mice survived (P388 [11]) | No. of mice survived (P388 [12]) | T/C (P388 [13]) [%] | Weight loss (P388 [14]) | Weight loss (P388 [15]) | No. of mice survived (P388 [16]) | Weight loss (P388 [18]) | T/C (P388 [20]) [%] | further results
CNC(=O)OCc1c(COC(=O)NC)c(-c2ccccc2)n(C)c1C | 135 | 145 | 6 | 90 | -3.9 | <70 | -4.6 | -6 | 5 | 6 | 6 | 6 | 130 | -3.3 | -2.5 |  |  |  | 
CNC(=O)OCc1c(-c2ccccc2)c(-c2ccccc2)n(-c2ccc(OC)cc2)c1COC(=O)NC |  | 119 |  | 119 | 0.5 | 124 | -0.8 | -1 | 6 | 6 |  |  | 106 | 0.3 |  | 6 | -1.3 | 135 | No. of mice survived (P388 [17]): 6; No. of mice survived (P388 [19]): 6
CNC(=O)OCc1c(COC(=O)NC)c(-c2ccccc2)n(C)c1-c1ccccc1 |  |  |  |  |  |  |  |  |  |  |  |  |  |  |  |  |  |  | T/C (P388 [21]): 205%; No. of mice survived (P388 [22]): 6; Weight loss (P388 [23]): -2.1; T/C (P388 [24]): 135%; T/C (P388 [25]): 124%; No. of mice survived (P388 [26]): 6; Weight loss (P388 [27]): -1; T/C (P388 [28]): 164%; Weight loss (P388 [29]): -1.1; T/C (P388 [30]): 135%; No. of mice survived (P388 [31]): 6; Weight loss (P388 [32]): -2.8; No. of mice survived (P388 [33]): 6; No. of mice survived (P388 [34]): 6; Weight loss (P388 [35]): -4.4
CNC(=O)OCc1c(-c2ccccc2)c(-c2ccccc2)n(C)c1COC(=O)NC | 138 | 160 | 6 | 160 | -3.2 |  | -2.5 | -6.1 | 5 | 6 | 6 | 6 | 164 | -1.4 | -1.1 |  |  |  | Weight loss (P388 [36]): -2.3; Weight loss (P388 [37]): -0.8; T/C (P388 [38]): 128%; No. of mice survived (P388 [39]): 6; T/C (P388 [40]): 102%; No. of mice survived (P388 [41]): 6
CNC(=O)OCc1c(-c2ccccc2)c(-c2ccccc2)n(-c2ccccc2)c1COC(=O)NC |  | 117 | 6 | 126 | 0.1 | 144 | -1.1 | -0.6 | 6 | 6 | 6 |  | 110 | -0.2 |  | 6 | -2.4 | 171 | 
CNC(=O)OCc1c(COC(=O)NC)c(C)n(-c2ccccc2)c1C | 134 | 148 |  |  |  |  |  |  |  |  |  |  | 145 |  |  |  |  |  | No. of mice survived (P388 [42]): 6; No. of mice survived (P388 [43]): 5; No. of mice survived (P388 [44]): 5
